Test results published in ChEMBL document CHEMBL1641392, “Triterpenes from Garcia parviflora. Cytotoxic evaluation of natural and semisynthetic friedelanes” (J Nat Prod, 2010).
pIC50: −log10 of the molar value.

Tests used:
Type in all cases: functional, cell-based
K562 = assay: Cytotoxicity against human K562 cells after 48 hrs by sulforhodamine B assay
How it was run: (§1)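 Cells (NCI source) in RPMI-1640 with 10% FBS and antibiotics, 37 °C, 5% CO2. Seeded at 5 × 10^4 cells/mL (K562, MCF-7), 7.5 × 10^4 (U251, PC-3, SKLU-1), or 10 × 10^4 (HCT-15). After 24 h, DMSO-dissolved compounds added for 48 h. Fixed with cold TCA, stained with 0.4% SRB, Tris-extracted, read at 515 nm. IC50 from linear regression of dose-response curves.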

MCF7 = assay: Cytotoxicity against human MCF7 cells after 48 hrs by sulforhodamine B assay; how it was run: as §1
SK-LU-1 = assay: Cytotoxicity against human SK-LU-1 cells after 48 hrs by sulforhodamine B assay; how it was run: as §1
PC-3 = assay: Cytotoxicity against human PC3 cells after 48 hrs by sulforhodamine B assay; how it was run: as §1
U-251 = assay: Cytotoxicity against human U251 cells after 48 hrs by sulforhodamine B assay; conditions: U-251, 48 h; how it was run: as §1
HCT-15 = assay: Cytotoxicity against human HCT15 cells after 48 hrs by sulforhodamine B assay; conditions: HCT-15, 48 h; how it was run: as §1

SMILES: C[C@H]1C(=O)CC(=O)[C@@H]2[C@]1(C)CC[C@H]1[C@@]2(C)CC[C@@]2(C)[C@@H]3CC(C)(C)CC[C@]3(C)CC[C@]12C
- Activity (K562): Not toxic
- Activity (MCF7): Not toxic
- Activity (SK-LU-1): Not toxic
- Activity (PC-3): Not toxic

SMILES: C[C@H]1OC(=O)C[C@@H](O)[C@@H]2[C@]1(C)CC[C@H]1[C@@]2(C)CC[C@@]2(C)[C@@H]3CC(C)(C)CC[C@]3(C)CC[C@]12C
- Activity (K562): Not toxic
- Activity (MCF7): Not toxic
- Activity (SK-LU-1): Not toxic
- Activity (PC-3): Not toxic

SMILES: C[C@H]1[C@@H](O)C[C@@H](O)[C@@H]2[C@]1(C)CC[C@H]1[C@@]2(C)CC[C@@]2(C)[C@@H]3CC(C)(C)CC[C@]3(C)CC[C@]12C
- Activity (K562): Not toxic
- pIC50 (U-251): 4.64
- Activity (MCF7): Not toxic
- Activity (SK-LU-1): Not toxic
- Activity (PC-3): Not toxic

SMILES: CC(=O)O[C@H]1CC[C@]2(C)[C@H]3CC[C@]4(C)C(=CC[C@@]5(C(=O)O)CCC(C)(C)C[C@H]54)[C@]3(C)CC[C@H]2C1(C)C [ACETYL ALEURITOLIC ACID]
- Activity (K562): Not toxic
- pIC50 (U-251): 5.08
- Activity (MCF7): Not toxic
- Activity (SK-LU-1): Not toxic
- Activity (PC-3): Not toxic

SMILES: C[C@H]1NC(=O)C[C@@H](O)[C@@H]2[C@]1(C)CC[C@H]1[C@@]2(C)CC[C@@]2(C)[C@@H]3CC(C)(C)CC[C@]3(C)CC[C@]12C
- Activity (K562): Not toxic
- Activity (MCF7): Not toxic
- Activity (SK-LU-1): Not toxic
- Activity (PC-3): Not toxic

SMILES: C[C@H]1OC(=O)CC[C@@H]2[C@]1(C)CC[C@H]1[C@@]2(C)CC[C@@]2(C)[C@@H]3CC(C)(C)CC[C@]3(C)CC[C@]12C [FRIEDELIN-3,4-LACTONE]
- Activity (K562): Not toxic
- pIC50 (U-251): 4.77
- Activity (MCF7): Not toxic
- Activity (SK-LU-1): Not toxic
- Activity (PC-3): Not toxic

SMILES: C[C@H]1C(=O)C[C@@H](O)[C@@H]2[C@]1(C)CC[C@H]1[C@@]2(C)CC[C@@]2(C)[C@@H]3CC(C)(C)CC[C@]3(C)CC[C@]12C
- Activity (K562): Not toxic
- Activity (MCF7): Not toxic
- Activity (SK-LU-1): Not toxic
- Activity (PC-3): Not toxic

SMILES: C[C@H]1C(=O)C=C[C@@H]2[C@]1(C)CC[C@H]1[C@@]2(C)CC[C@@]2(C)[C@@H]3CC(C)(C)CC[C@]3(C)CC[C@]12C
- Activity (K562): Not toxic
- Activity (MCF7): Not toxic
- Activity (SK-LU-1): Not toxic
- Activity (PC-3): Not toxic

SMILES: C[C@H]1/C(=N/O)C[C@@H](O)[C@@H]2[C@]1(C)CC[C@H]1[C@@]2(C)CC[C@@]2(C)[C@@H]3CC(C)(C)CC[C@]3(C)CC[C@]12C
- Activity (K562): Not toxic
- Activity (MCF7): Not toxic
- Activity (SK-LU-1): Not toxic
- Activity (PC-3): Not toxic

SMILES: CC1(C)CC[C@]2(C)CC[C@]3(C)[C@H]4CC[C@@]5(C)[C@@H](C=CC(=O)[C@@]5(C)O)[C@]4(C)CC[C@@]3(C)[C@@H]2C1
- Activity (K562): Not toxic
- Activity (MCF7): Not toxic
- Activity (SK-LU-1): Not toxic
- Activity (PC-3): Not toxic
- pIC50 (HCT-15): 4.38

SMILES: CC(=O)O[C@H]1C[C@@H](O)[C@@H]2[C@](C)(CC[C@H]3[C@@]2(C)CC[C@@]2(C)[C@@H]4CC(C)(C)CC[C@]4(C)CC[C@]32C)[C@H]1C
- Activity (K562): Not toxic
- Activity (MCF7): Not toxic
- Activity (SK-LU-1): Not toxic
- Activity (PC-3): Not toxic

SMILES: CC(=O)O[C@H]1C[C@@H](OC(C)=O)[C@@H]2[C@](C)(CC[C@H]3[C@@]2(C)CC[C@@]2(C)[C@@H]4CC(C)(C)CC[C@]4(C)CC[C@]32C)[C@H]1C
- Activity (K562): Not toxic
- Activity (MCF7): Not toxic
- Activity (SK-LU-1): Not toxic
- Activity (PC-3): Not toxic

SMILES: C=C[C@@H]1[C@@](C)([C@@H](C)C(=O)O)CC[C@H]2[C@@]1(C)CC[C@@]1(C)[C@@H]3CC(C)(C)CC[C@]3(C)CC[C@]21C
- Activity (K562): Not toxic
- pIC50 (U-251): 4.43
- Activity (MCF7): Not toxic
- Activity (SK-LU-1): Not toxic
- Activity (PC-3): Not toxic

SMILES: CC1(C)CC[C@]2(C)CC[C@]3(C)[C@H]4CC[C@@]5(C)[C@@H](CC[C@H](O)[C@@H]5C(=O)O)[C@]4(C)CC[C@@]3(C)[C@@H]2C1
- Activity (K562): Not toxic
- Activity (MCF7): Not toxic
- Activity (SK-LU-1): Not toxic
- Activity (PC-3): Not toxic
